Measured values of several laboratories.
Observed: cell growth or viability

CC(C)(C)c1cnc(CSc2cnc(NC(=O)C3CCN(C(=O)COCCOCCSc4cccc5c4C(=O)N(C4CCC(=O)NC4=O)C5=O)CC3)s2)o1 (stereo not drawn) has a viability of 13.5% (HH; CCK-8; 0.5 µM).
For CC(=NNC(=O)c1cccnc1)c1ccc(Nc2nnc(-c3ccc(Cl)cc3)c3ccccc23)cc1, the viability was 6.93% (HepG2; MTT; 2.5 µM; 24 h).
With CC(=O)c1nn(-c2ccccc2Cl)/c(=N/N=C(\C)c2ccc(NC(=O)c3ccccc3)cc2)s1 the viability was 6.09% (HepG2; MTT; 5 µM).
CC(C)(C)c1cnc(CSc2cnc(NC(=O)C3CCN(CCCCCSc4cccc5c4CN(C4CCC(=O)NC4=O)C5=O)CC3)s2)o1 (stereo not drawn) gave a viability of 0% (HH; CCK-8; 0.25 µM).
O=C(Nc1ccc(Oc2nnc(-c3ccc(Cl)cc3)c3ccccc23)cc1)c1ccccc1 gave a viability of 4.07% (HepG2; MTT; 10 µM; 24 h).
CC(=NNC(=O)COc1ccc2c(C)c(Cc3ccccc3)c(=O)oc2c1C)c1ccc(Br)cc1 gave a viability of 34.7% (HepG2; MTT; 100 µg/mL).
With CC(=NNC(=O)c1ccccc1Br)c1ccc(Nc2nnc(-c3ccc(Cl)cc3)c3ccccc23)cc1 the viability was 21.2% (HepG2; MTT; 0.625 µM; 24 h).
The viability of CC(=O)Nc1ccc(/C(C)=N/N=c2\sc(C(C)=O)nn2-c2ccc(C)cc2)cc1 is reported as 100% (HepG2; MTT; 0.312 µM).
For CC(C)(C)c1cnc(CSc2cnc(NC(=O)C3CCN(CCCCSc4cccc5c4C(=O)N(C4CCC(=O)NC4=O)C5=O)CC3)s2)o1 (stereo not drawn), the viability was 100% (HH; CCK-8; 1 nM).
